Measured values reported in ChEMBL document CHEMBL1129298, “Nonpeptide angiotensin II receptor antagonists: synthesis, biological activities, and structure-activity relationships of imidazole-5-carboxylic acids bearing alkyl, alkenyl, and hydroxyalkyl substituents at the 4-position and their related compounds” (J Med Chem, 1996).

Key:
[1] = target: T1, Type-1 angiotensin II receptor (Bos taurus, UniProt P25104); assay: In vitro for inhibition of [125I]-angiotensin II (0.1 nM) binding to angiotensin II receptor type 1 in membrane fractions of bovine adrenal cortex; type: tissue-based
T1 sequence (P25104 whole entry): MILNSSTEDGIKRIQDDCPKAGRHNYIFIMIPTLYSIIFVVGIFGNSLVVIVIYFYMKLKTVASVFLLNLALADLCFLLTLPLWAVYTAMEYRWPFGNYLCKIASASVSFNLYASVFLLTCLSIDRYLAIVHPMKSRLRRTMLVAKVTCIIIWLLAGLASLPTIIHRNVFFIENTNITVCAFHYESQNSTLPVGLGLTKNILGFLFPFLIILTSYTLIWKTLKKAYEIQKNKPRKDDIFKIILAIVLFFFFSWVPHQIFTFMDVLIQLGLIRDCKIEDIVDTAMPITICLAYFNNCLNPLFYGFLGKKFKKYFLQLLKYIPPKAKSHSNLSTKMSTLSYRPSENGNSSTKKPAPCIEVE

[2] = target: Angiotensin II receptor (Rattus norvegicus) (UniProt P29089+P25095+P35351); assay: In vivo inhibitory activity against angiotensin II induced pressor response in anesthetized normotensive rats; type: functional, organism-based
Summary of the method: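 Male Wistar-Imamichi rats (300–400 g) under inactin (100 mg/kg ip), with femoral arterial and venous cannulae. AII 50 ng/kg iv every 10 min until responses were constant. Compound in DMSO was then given iv and AII re-injected 2 min later.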

Rattus norvegicus [3] = assay: Inhibitory activity against AII-Induced Pressor response at 10 mg/Kg at 3 hour; type: functional
Summary of the method: (§1)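 Male Wistar-Imamichi rats (300–400 g) cannulated under pentobarbital (50 mg/kg ip), fasted 24 h, tested conscious the next day. AII 50 ng/kg iv was repeated until constant, then compound in 50% aqueous DMF given orally. AII was repeated over 8 h, and mean blood pressure response inhibition (%) was recorded at 1, 3, 6 h. n = 3–5.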

Rattus norvegicus [4] = assay: Inhibitory activity against AII-Induced Pressor response at 10 mg/Kg at 6 hour; type: functional; summary of the method: as §1
Rattus norvegicus [5] = assay: Inhibitory activity against AII-Induced Pressor response at 3 mg/Kg at 1 hr; type: functional; summary of the method: as §1
Rattus norvegicus [6] = assay: Inhibitory activity against AII-Induced Pressor response at 3 mg/Kg at 3 hour; type: functional; summary of the method: as §1
Rattus norvegicus [7] = assay: Inhibitory activity against AII-Induced Pressor response at 3 mg/Kg at 6 hour; type: functional; summary of the method: as §1
Rattus norvegicus [8] = assay: Inhibitory activity against AII-Induced Pressor response at 1 mg/Kg at 1 hr; type: functional; summary of the method: as §1
Rattus norvegicus [9] = assay: Inhibitory activity against AII-Induced Pressor response at 1 mg/Kg at 3 hour; type: functional; summary of the method: as §1
Rattus norvegicus [10] = assay: Inhibitory activity against AII-Induced Pressor response at 1 mg/Kg at 6 hour; type: functional; summary of the method: as §1
Rattus norvegicus [11] = assay: Inhibitory activity against AII-Induced Pressor response at 10 mg/Kg at 1 hr; type: functional; summary of the method: as §1
Rattus norvegicus [12] = assay: Inhibitory activity against AII-Induced Pressor response at 1 mg/kg at 1 hr; type: functional; summary of the method: as §1
Rattus norvegicus [13] = assay: Inhibitory activity against AII-Induced Pressor response at 1 mg/kg at 3 hour; type: functional; settings: Rattus norvegicus, 3 h; summary of the method: as §1
Rattus norvegicus [14] = assay: Inhibitory activity against AII-Induced Pressor response at 1 mg/kg at 6 hour; type: functional; settings: Rattus norvegicus, 6 h, dose 1 mg/kg; summary of the method: as §1
Rattus norvegicus [15] = assay: Inhibitory activity against AII-Induced Pressor response at 0.3 mg/Kg at 1 hr; type: functional; summary of the method: as §1
Rattus norvegicus [16] = assay: Inhibitory activity against AII-Induced Pressor response at 0.3 mg/Kg at 3 hour; type: functional; summary of the method: as §1
Rattus norvegicus [17] = assay: Inhibitory activity against AII-Induced Pressor response at 0.3 mg/Kg at 6 hour; type: functional; summary of the method: as §1

For CCCc1ncc(C(=O)O)n1Cc1ccc(-c2ccccc2-c2nn[nH]n2)cc1, the IC50 [1] was 9.1 nM and the ID50 [2] was 0.018 mg/kg.
In the case of CCCCc1nc(C(C)(C)O)c(C(=O)O)n1Cc1ccc(-c2ccccc2C(=O)O)cc1, the IC50 [1] is reported as 30 nM and the ID50 [2] is reported as 0.066 mg/kg.
Work on CCCCc1nc(Cl)c(CO)n1Cc1ccc(-c2ccccc2C(=O)O)cc1 yielded an ID50 [2] of 2.3 mg/kg.
With CCCc1nc(C(=O)O)c(C(=O)O)n1Cc1ccc(-c2ccccc2-c2nn[nH]n2)cc1 the ID50 [2] was 0.031 mg/kg.
CCCc1nc(CO)c(CO)n1Cc1ccc(-c2ccccc2C(=O)O)cc1 was tested, and the ID50 [2] was 2.1 mg/kg.
CCCCc1nc(Cl)c(C(=O)O)n1Cc1ccc(-c2ccccc2-c2nn[nH]n2)cc1 [CARBOXYLIC ACID METABOLITE] gave an ID50 [2] of 0.1 mg/kg, an inhibition in vivo at 10 mg/kg (Rattus norvegicus [3]) of 93% and an inhibition in vivo at 10 mg/kg (Rattus norvegicus [4]) of 89%. For the same molecule, the inhibition in vivo at 3 mg/kg (Rattus norvegicus [5]) was 81%, the inhibition in vivo at 3 mg/kg (Rattus norvegicus [6]) was 81% and the inhibition in vivo at 3 mg/kg (Rattus norvegicus [7]) was 81%. For the same molecule, the inhibition in vivo at 1 mg/kg (Rattus norvegicus [8]) was 74%, the inhibition in vivo at 1 mg/kg (Rattus norvegicus [9]) was 72% and the inhibition in vivo at 1 mg/kg (Rattus norvegicus [10]) was 70%. It also gave an inhibition in vivo at 10 mg/kg (Rattus norvegicus [11]) of 89%.
Work on CCCc1nc(C(=O)O)c(C(=O)O)n1Cc1ccc(-c2ccccc2C(=O)O)cc1 yielded an ID50 [2] of 0.67 mg/kg.
CCc1nc(C(C)(C)O)c(C(=O)O)n1Cc1ccc(-c2ccccc2C(=O)O)cc1 showed an IC50 [1] of 37 nM and an ID50 [2] of 0.3 mg/kg.
In the case of CCCc1nc(C(C)(C)O)c(C(=O)OCOC(=O)OC(C)C)n1Cc1ccc(-c2ccccc2C(=O)O)cc1, the inhibition in vivo at 1 mg/kg (Rattus norvegicus [12]) is reported as 71%, the inhibition in vivo at 1 mg/kg (Rattus norvegicus [13]) is reported as 71% and the inhibition in vivo at 1 mg/kg (Rattus norvegicus [14]) is reported as 71%.
CCCc1nc(C(C)(C)O)c(C(=O)OCC)n1Cc1ccc(-c2ccccc2-c2nn[nH]n2)cc1 gave an ID50 [2] of 0.32 mg/kg, an inhibition in vivo at 1 mg/kg (Rattus norvegicus [8]) of 70% and an inhibition in vivo at 1 mg/kg (Rattus norvegicus [9]) of 72%. For the same molecule, the inhibition in vivo at 1 mg/kg (Rattus norvegicus [10]) was 76%.
CCCc1nc(C(C)C)c(C(=O)O)n1Cc1ccc(-c2ccccc2-c2nnn[nH]2)cc1 gave an IC50 [1] of 46 nM.
With CCCc1nc(C(C)C)c(C(=O)O)n1Cc1ccc(-c2ccccc2C(=O)O)cc1 the ID50 [2] was 0.14 mg/kg.
Work on CCCc1nc(CC)c(C(=O)O)n1Cc1ccc(-c2ccccc2-c2nn[nH]n2)cc1 yielded an ID50 [2] of 0.019 mg/kg.
With CCCc1nc(C(=O)O)c(CO)n1Cc1ccc(-c2ccccc2-c2nn[nH]n2)cc1 the IC50 [1] was 4600 nM and the ID50 [2] was 1.7 mg/kg.
CCCc1nc(C(C)O)c(C(=O)O)n1Cc1ccc(-c2ccccc2-c2nn[nH]n2)cc1 (configuration not stated) gave an ID50 [2] of 0.0063 mg/kg, an inhibition in vivo at 0.3 mg/kg (Rattus norvegicus [15]) of 80% and an inhibition in vivo at 0.3 mg/kg (Rattus norvegicus [16]) of 78%. For the same molecule, the inhibition in vivo at 0.3 mg/kg (Rattus norvegicus [17]) was 69%.
CCCc1nc(C(=O)O)cn1Cc1ccc(-c2ccccc2C(=O)O)cc1 showed an IC50 [1] of 45000 nM and an ID50 [2] of 8.2 mg/kg.
For CCCc1nc(C(C)(C)O)c(C(=O)OC2OC(=O)c3ccccc32)n1Cc1ccc(-c2ccccc2C(=O)O)cc1 (configuration not stated), the inhibition in vivo at 1 mg/kg (Rattus norvegicus [12]) was 73%, the inhibition in vivo at 1 mg/kg (Rattus norvegicus [13]) was 77% and the inhibition in vivo at 1 mg/kg (Rattus norvegicus [14]) was 74%.
For CCCc1nc(C(C)(C)O)c(C(=O)O)n1Cc1ccc(-c2ccccc2C(=O)O)cc1, the IC50 [1] was 28 nM, the ID50 [2] was 0.056 mg/kg and the inhibition in vivo at 10 mg/kg (Rattus norvegicus [3]) was 70%. The inhibition in vivo at 10 mg/kg (Rattus norvegicus [4]) was 56%, the inhibition in vivo at 1 mg/kg (Rattus norvegicus [12]) was 50% and the inhibition in vivo at 1 mg/kg (Rattus norvegicus [13]) was 42%. For the same molecule, the inhibition in vivo at 1 mg/kg (Rattus norvegicus [14]) was 12%, the inhibition in vivo at 3 mg/kg (Rattus norvegicus [5]) was 78% and the inhibition in vivo at 3 mg/kg (Rattus norvegicus [6]) was 67%. For the same molecule, the inhibition in vivo at 3 mg/kg (Rattus norvegicus [7]) was 48% and the inhibition in vivo at 10 mg/kg (Rattus norvegicus [11]) was 88%.
C=C(C)c1nc(CCC)n(Cc2ccc(-c3ccccc3-c3nnn[nH]3)cc2)c1C(=O)O gave an IC50 [1] of 50 nM.
For CCc1nc(C(C)(C)O)c(C(=O)O)n1Cc1ccc(-c2ccccc2-c2nnn[nH]2)cc1, the IC50 [1] was 5.3 nM.
In the case of CCCCc1nc(Cl)c(C(=O)O)n1Cc1ccc(-c2ccccc2C(=O)O)cc1, the ID50 [2] is reported as 0.21 mg/kg.
With CCCc1nc(C)c(C(=O)O)n1Cc1ccc(-c2ccccc2-c2nn[nH]n2)cc1 the IC50 [1] was 11 nM and the ID50 [2] was 0.028 mg/kg.
For C=C(C)c1nc(CCC)n(Cc2ccc(-c3ccccc3-c3nn[nH]n3)cc2)c1C(=O)O, the ID50 [2] was 0.012 mg/kg.
CCCc1nc(C(C)(C)O)c(C(=O)OCc2oc(=O)oc2C)n1Cc1ccc(-c2ccccc2C(=O)O)cc1 showed an inhibition in vivo at 1 mg/kg (Rattus norvegicus [12]) of 72%, an inhibition in vivo at 1 mg/kg (Rattus norvegicus [13]) of 70% and an inhibition in vivo at 1 mg/kg (Rattus norvegicus [14]) of 70%.
For CCCc1nc(C(C)(C)O)c(C(=O)OCC)n1Cc1ccc(-c2ccccc2-c2nnn[nH]2)cc1, the IC50 [1] was 200 nM.
